In ChEMBL document CHEMBL3227971, “Synthesis and antibacterial activity of 2-oxocephalosporins” (1979):
Values after ≈ are worked out from the molar mass of the structure shown.

Tests used:
Format in all cases: functional
Proteus mirabilis [1] = test: Antimicrobial activity against Proteus mirabilis 9900 by two fold serial dilution technique
Summary of the method: (§1)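 MIC determined by twofold serial broth dilution in nutrient broth, reported in μg/mL.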

Proteus mirabilis [2] = test: Antimicrobial activity against Proteus mirabilis 9716 by two fold serial dilution technique; summary of the method: as §1
Staphylococcus aureus [3] = test: Antimicrobial activity against Staphylococcus aureus 9537 by two fold serial dilution technique in presence of 50% serum
Morganella morganii = test: Antimicrobial activity against Proteus morganii 15153 by two fold serial dilution technique; summary of the method: as §1
Klebsiella pneumoniae [4] = test: Antimicrobial activity against Klebsiella pneumoniae 15130 by two fold serial dilution technique; summary of the method: as §1
Providencia rettgeri = test: Antimicrobial activity against Providencia rettgeri 21205 by two fold serial dilution technique; summary of the method: as §1
Escherichia coli [5] = test: Antimicrobial activity against Escherichia coli 20341 by two fold serial dilution technique; summary of the method: as §1
Pseudomonas aeruginosa = test: Antimicrobial activity against Pseudomonas aeruginosa 9843 by two fold serial dilution technique; summary of the method: as §1
Enterobacter cloacae [6] = test: Antimicrobial activity against Enterobacter cloacae 9659 by two fold serial dilution technique; summary of the method: as §1
Staphylococcus aureus [7] = test: Antimicrobial activity against Staphylococcus aureus 9537 by two fold serial dilution technique; summary of the method: as §1
Escherichia coli [8] = test: Antimicrobial activity against Escherichia coli 15119 by two fold serial dilution technique; summary of the method: as §1
Staphylococcus aureus [9] = test: Antimicrobial activity against methicillin-resistant Staphylococcus aureus 15097 by two fold serial dilution technique
Summary of the method: (§2)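 MIC determined by twofold serial dilution in nutrient broth; values reported in μg/mL.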

Streptococcus pyogenes = test: Antimicrobial activity against Streptococcus pyogenes 9604 by two fold serial dilution technique; summary of the method: as §1
Enterobacter cloacae [10] = test: Antimicrobial activity against Enterobacter cloacae 9656 by two fold serial dilution technique; summary of the method: as §1
Enterococcus faecalis = test: Antimicrobial activity against Streptococcus faecalis 20688 by two fold serial dilution technique; summary of the method: as §1
Streptococcus pneumoniae = test: Antimicrobial activity against Streptococcus pneumoniae 1985 by two fold serial dilution technique; summary of the method: as §1
Klebsiella pneumoniae [11] = test: Antimicrobial activity against Klebsiella pneumoniae 20468 by two fold serial dilution technique; summary of the method: as §1
Staphylococcus aureus [12] = test: Antimicrobial activity against penicillin-resistant Staphylococcus aureus 9606 by two fold serial dilution technique; summary of the method: as §2
Serratia marcescens = test: Antimicrobial activity against Serratia marcescens 20019 by two fold serial dilution technique; summary of the method: as §1

| Structure (SMILES) | MIC (Proteus mirabilis [1]) | MIC (Proteus mirabilis [2]) | MIC (Staphylococcus aureus [3]) | MIC (Morganella morganii) | MIC (Klebsiella pneumoniae [4]) | MIC (Providencia rettgeri) | MIC (Escherichia coli [5]) | MIC (Pseudomonas aeruginosa) | MIC (Enterobacter cloacae [6]) | MIC (Staphylococcus aureus [7]) | MIC (Escherichia coli [8]) | MIC (Staphylococcus aureus [9]) | MIC (Streptococcus pyogenes) | MIC (Enterobacter cloacae [10]) | MIC (Enterococcus faecalis) | MIC (Streptococcus pneumoniae) | MIC (Klebsiella pneumoniae [11]) | MIC (Staphylococcus aureus [12]) | MIC (Serratia marcescens) |
| --- | --- | --- | --- | --- | --- | --- | --- | --- | --- | --- | --- | --- | --- | --- | --- | --- | --- | --- | --- |
| CC1=C(C(=O)O)N2C(=O)[C@@H](NC(=O)Cc3cccs3)[C@H]2SC1=O | 63 µg/mL (≈ 179 µM) | 63 µg/mL (≈ 179 µM) | > 63 µg/mL | > 125 µg/mL | > 125 µg/mL | > 125 µg/mL | > 125 µg/mL | > 125 µg/mL | > 125 µg/mL | 8 µg/mL (≈ 22.7 µM) | > 125 µg/mL | > 125 µg/mL | 125 µg/mL (≈ 355 µM) | > 125 µg/mL | 63 µg/mL (≈ 179 µM) | 63 µg/mL (≈ 179 µM) | > 125 µg/mL | > 125 µg/mL | > 125 µg/mL |
| CC(=O)OCC1=C(C(=O)O)N2C(=O)[C@@H](NC(=O)Cc3cccs3)[C@H]2SC1=O | 32 µg/mL (≈ 78 µM) | 63 µg/mL (≈ 153 µM) | 63 µg/mL | > 125 µg/mL | > 125 µg/mL | > 125 µg/mL | > 125 µg/mL | > 125 µg/mL | > 125 µg/mL | 4 µg/mL (≈ 9.75 µM) | > 125 µg/mL | > 125 µg/mL | 1 µg/mL (≈ 2.44 µM) | > 125 µg/mL | 125 µg/mL (≈ 305 µM) | 1 µg/mL (≈ 2.44 µM) | > 125 µg/mL | 16 µg/mL (≈ 39 µM) | > 125 µg/mL |
| CC1=C(C(=O)O)N2C(=O)[C@@H](NC(=O)COc3ccccc3)[C@H]2SC1=O | 125 µg/mL (≈ 345 µM) | 125 µg/mL (≈ 345 µM) | > 63 µg/mL | > 125 µg/mL | > 125 µg/mL | > 125 µg/mL | > 125 µg/mL | > 125 µg/mL | > 125 µg/mL | 8 µg/mL (≈ 22.1 µM) | > 125 µg/mL | > 125 µg/mL | 32 µg/mL (≈ 88.3 µM) | > 125 µg/mL | 63 µg/mL (≈ 174 µM) | 32 µg/mL (≈ 88.3 µM) | > 125 µg/mL | 125 µg/mL (≈ 345 µM) | > 125 µg/mL |
| CC(=O)OCC1=C(C(=O)O)N2C(=O)[C@@H](NC(=O)Cc3cccs3)[C@H]2SC1 [CEPHALOTHIN] | 1 µg/mL (≈ 2.52 µM) | 2 µg/mL (≈ 5.04 µM) | 8 µg/mL | > 125 µg/mL | 16 µg/mL (≈ 40.4 µM) | 63 µg/mL (≈ 159 µM) | 16 µg/mL (≈ 40.4 µM) | > 125 µg/mL | > 125 µg/mL | 0.13 µg/mL (≈ 0.328 µM) | 16 µg/mL (≈ 40.4 µM) | 32 µg/mL (≈ 80.7 µM) | 0.13 µg/mL (≈ 0.328 µM) | > 125 µg/mL | 32 µg/mL (≈ 80.7 µM) | 0.06 µg/mL (≈ 0.151 µM) | > 125 µg/mL | 0.5 µg/mL (≈ 1.26 µM) | > 125 µg/mL |
| CC1=C(C(=O)O)N2C(=O)[C@@H](N)[C@H]2SC1=O.Cc1ccc(S(=O)(=O)O)cc1 | > 125 µg/mL | 125 µg/mL | > 63 µg/mL | > 125 µg/mL | > 125 µg/mL | 125 µg/mL | > 125 µg/mL | > 125 µg/mL | > 125 µg/mL | 32 µg/mL | > 125 µg/mL | 125 µg/mL | 125 µg/mL | > 125 µg/mL | 32 µg/mL | 63 µg/mL | > 125 µg/mL | > 125 µg/mL | > 125 µg/mL |
